High-throughput results: PubChem, several laboratories
KCNK3 inh – human KCNK3 channel inhibition, primary screen. O14649. CHO-KCNK3 thallium flux, FluxOR fluorescence; stronger effect = lower value. B-score at 10 µM. 340,000 compounds, 0.84% hits;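 active means B-score under library mean minus 4 SD, starting fluorescence ratio at most library mean plus 5 SD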;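 further: more negative B-score means stronger inhibition of thallium flux through KCNK3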
Target sequence (O14649 whole entry, looked up): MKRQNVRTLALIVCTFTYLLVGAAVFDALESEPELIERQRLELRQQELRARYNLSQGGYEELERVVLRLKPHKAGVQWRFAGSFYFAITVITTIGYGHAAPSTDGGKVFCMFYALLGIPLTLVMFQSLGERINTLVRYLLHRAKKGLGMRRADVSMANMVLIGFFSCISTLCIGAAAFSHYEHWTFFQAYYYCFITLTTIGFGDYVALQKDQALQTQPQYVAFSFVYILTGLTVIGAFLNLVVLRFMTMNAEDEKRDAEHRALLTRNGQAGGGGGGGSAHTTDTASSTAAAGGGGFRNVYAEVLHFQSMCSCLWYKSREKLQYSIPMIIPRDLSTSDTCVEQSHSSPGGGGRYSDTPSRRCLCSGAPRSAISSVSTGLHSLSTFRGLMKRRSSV
KCC2 mod – modulates chloride dependent transport by human KCC2; KCC2 cells, thallium flux FluoZin-2 fluorescence; B-score of Tl+ flux slope (higher = more flux/activation; lower = inhibition) at 10 µM; 190,000 compounds, 2.2% hits;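 active means thallium flux slope and its plate-corrected score both differing from the plate sample mean at a set confidence after two filtering rounds, in either direction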;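 further: slope of fluorescence scaled to starting intensity during 10 to 20 s after thallium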
hERG protect – hERG (human) protection from proarrhythmic block | CHO-hERG, FluxOR thallium flux, dofetilide IC70 present | Q12809 | 310,000 compounds, 0.51% hits | activation (rescue from dofetilide block), less the hit threshold, % at 10 µM;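 active means activation above the mean of controls blocked by dofetilide plus 5 SD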;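 further: thallium influx through hERG after potassium depolarization seen as dye fluorescence rise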
KCNQ1 block – inhibitors of human KCNQ1 potassium channel. P51787. CHO-K1 KCNQ1, FluxOR thallium flux fluorescence; stronger effect = higher value. B-score at 10 µM. 310,000 compounds, 1.3% hits. AID 2642;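 active means compounds whose thallium flux B-score, printed positive for inhibition, exceeds three library SD while starting fluorescence stays within three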;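 further: channel opened by potassium depolarization with thallium stimulus after 20 min compound exposure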
KCNK9 block – blocks the human KCNK9 two-pore domain potassium channel. AID 488922. 310,000 compounds, 1.2% hits. B-score at 10 µM. HEK293 KCNK9, FluxOR thallium flux fluorescence; stronger effect = lower value;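 active means ratio B-score over 3 SD below the library mean, with starting fluorescence within 5 SD of its mean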;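 further: negative B-score means less thallium flux so channel inhibition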
KCNQ1 act – human KCNQ1 channel potentiation or activation. CHO-K1 KCNQ1, thallium flux FluxOR fluorescence; stronger effect = higher value. B-score at 10 µM. 310,000 compounds, 0.35% hits. AID 2648;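 active means fluorescence ratio B-score, a plate-corrected score, at least three library SD, with initial intensity B-score within 5 SD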
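Test system: CHO-K1 cells stably expressing KCNQ1 / Medium: assay buffer / Also added: depolarizing K+/Tl+ stimulus, K2SO4 and Tl2SO4 each 12.5 mM in 5x stock / Incubation: 90 min dye loading and 20 min compound exposure, both at room temperature / Signal: thallium influx via FluxOR fluorescence, kinetic imaging / Evaluation: B score of baseline-normalized fluorescence ratio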
KCNK3 confirm – confirmation of human KCNK3 two-pore domain potassium channel inhibitors; shares compounds with KCNK3 inh; CHO-KCNK3 thallium flux, FluxOR fluorescence; 0% buffer, 100% carvedilol maximal block; ratio percent of control, % at 10 µM; 2,400 compounds, 99% hits;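 active means ratio percent of control, averaged over triplicates, above buffer control mean plus 5 SD, cut at about 64% in these data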;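 further: ratio is the fluorescence rise from min to max over baseline after thallium stimulus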
KCNK3 noninduced – KCNK3 inhibitor counter-screen hit in non-induced cells; non-induced KCNK3 parental cells, FluxOR thallium flux; stronger effect = lower value; shares compounds with KCNK3 inh; thallium flux ratio (lower = more inhibition) at 10 µM; 2,400 compounds, 40% hits;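 active means thallium flux ratio, averaged over three wells, more than 5 SD below the buffer control mean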;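 further: host cells are CHO cells without KCNK3 induction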
Hits are given with their value. Rows were chosen to be rich in hits. Some 4.1% of all compounds tested hit in one or more screens of this group.

Screening CCOC(=O)c1c(NC(=O)CSc2nnnn2-c2ccc3c(c2)OCO3)sc(C)c1C returned KCNK3 inh inactive, KCC2 mod inactive, hERG protect inactive, KCNQ1 block inactive, KCNK9 block inactive and KCNQ1 act inactive.
Screening O=C(c1cc2nc(-c3ccc(F)cc3)cc(C(F)(F)F)n2n1)N1CCCCC1c1cccnc1 (stereo not drawn) returned KCNK3 inh -10.9, KCC2 mod inactive, hERG protect inactive, KCNQ1 block inactive, KCNK9 block inactive, KCNQ1 act inactive, KCNK3 confirm 120.7 and KCNK3 noninduced 0.142.
Screening O=C(CSc1nnc(NC(=O)c2ccccc2F)s1)NCC1CCCO1 (stereo not drawn) returned KCNK3 inh -8.81, hERG protect inactive, KCNQ1 block inactive, KCNK9 block inactive, KCNQ1 act inactive, KCNK3 confirm 86.0 and KCNK3 noninduced inactive.
O=C(Nc1cccc(S(=O)(=O)N2CCCCC2)c1)c1cc(=O)[nH]c2ccccc12 was read as KCNK3 inh inactive.
Cn1nc(C(=O)NNC(=O)c2ccccc2Br)c2ccccc2c1=O was read as KCNK3 inh inactive.
O=S(=O)(CCNCc1ccccc1)NC1CCCCC1 was read as KCNK3 inh inactive.
For S=C(Nc1ccc(Cl)cc1)NC1CC2CCCC(C1)N2C1CC1 (stereo not drawn) the results were KCNK3 inh inactive, hERG protect inactive, KCNQ1 block inactive, KCNK9 block inactive and KCNQ1 act inactive.
Screening O=C1c2cccc3cccc(c23)C(=O)N1CCc1ccccc1 returned KCNK3 inh -9.6, KCC2 mod inactive, hERG protect inactive, KCNQ1 block inactive, KCNK9 block inactive, KCNQ1 act inactive, KCNK3 confirm 117.7 and KCNK3 noninduced inactive.
For CCC(=O)Nc1ccccc1C(=O)OCc1ccc(C(=O)c2ccccc2)cc1 the results were KCNK3 inh -9.26, hERG protect inactive, KCNQ1 block inactive, KCNK9 block inactive, KCNQ1 act inactive, KCNK3 confirm 98.3 and KCNK3 noninduced inactive.
CC(C)Cn1nc(C(=O)Nc2nnc(C3CC3)s2)c2ccccc2c1=O was read as KCNK3 inh inactive.
`O=C(COC(=O)c1ccccc1-c1ccccc1[N+](=O)[O-])c1ccccc1` gave KCNK3 inh -10.5, KCC2 mod inactive, hERG protect inactive, KCNQ1 block inactive, KCNK9 block inactive, KCNQ1 act inactive, KCNK3 confirm 92.0 and KCNK3 noninduced inactive.
Screening CCN(CC)S(=O)(=O)c1ccc(Cl)c(C(=O)OC2CC(C)OC2=O)c1 (stereo not drawn) returned KCNK3 inh inactive, hERG protect inactive, KCNQ1 block inactive, KCNK9 block inactive and KCNQ1 act inactive.
COCC(=O)/C=C1\Sc2ccccc2N1C was read as KCNK3 inh inactive, KCC2 mod inactive, hERG protect inactive, KCNQ1 block inactive, KCNK9 block inactive and KCNQ1 act inactive.
Screening Cc1ccccc1C1CC(=O)c2ccccc2C1C (stereo not drawn) returned KCNK3 inh inactive.
CC(C)(C)S(=O)(=O)N1C[C@@H]2CC/C=C\C/C(c3ccccc3)=C\2[C@H]1CCO was read as KCNK3 inh inactive.
CCCCCCCC(=O)NC(Nc1ccc(S(N)(=O)=O)cc1)C(Cl)(Cl)Cl (stereo not drawn) was read as KCNK3 inh inactive, hERG protect inactive, KCNQ1 block inactive, KCNK9 block inactive and KCNQ1 act inactive.
`Cc1noc(C)c1NC(=O)Nc1ccc2c(c1)C(=O)N([C@H](C)CO)C[C@H](C)[C@@H](CN(C)S(=O)(=O)c1c(C)noc1C)O2` gave KCNK3 inh inactive.
Screening Nc1ccc(/C=C/C(=O)c2cccs2)cc1 returned KCNK3 inh -9.26, KCC2 mod -7.43, hERG protect inactive, KCNQ1 block inactive, KCNK9 block inactive, KCNQ1 act inactive, KCNK3 confirm 122.7 and KCNK3 noninduced 0.093.
`CCOCCn1ccc2c(OCC(=O)Nc3ccccc3OC)cccc2c1=O` gave KCNK3 inh -10.6, hERG protect inactive, KCNQ1 block inactive, KCNK9 block inactive, KCNQ1 act inactive, KCNK3 confirm 93.3 and KCNK3 noninduced inactive.
`Nc1[nH]c2cc([N+](=O)[O-])ccc2c1-c1ccccn1` gave KCNK3 inh -10.3, hERG protect inactive, KCNQ1 block inactive, KCNK9 block inactive, KCNQ1 act inactive, KCNK3 confirm 115.3 and KCNK3 noninduced 0.136.
`CCc1ccc2c(c1)C1(NN=C(c3cccc4ccccc34)S1)C(=O)N2` (stereo not drawn) gave KCNK3 inh -12.6, KCC2 mod inactive, hERG protect inactive, KCNQ1 block 15, KCNK9 block inactive, KCNQ1 act inactive, KCNK3 confirm 148.7 and KCNK3 noninduced 0.132.
Screening Cc1ccccc1OCc1nc(-c2ccc(Br)o2)no1 returned KCNK3 inh -11.9, KCC2 mod inactive, hERG protect inactive, KCNQ1 block inactive, KCNK9 block inactive, KCNQ1 act inactive, KCNK3 confirm 97.7 and KCNK3 noninduced inactive.
`Nc1nonc1C(=O)NCCN=Cc1cc(Cc2ccccc2)cc(Br)c1O` gave KCNK3 inh inactive, hERG protect inactive, KCNQ1 block inactive, KCNK9 block inactive and KCNQ1 act inactive.
COc1ccc(S(=O)(=O)N2CCc3ccccc32)cc1C(=O)NC1(C)CCS(=O)(=O)C1 (stereo not drawn) was read as KCNK3 inh inactive.
For COc1ccc(C#Cc2c(C=O)n(C)c3ccccc23)cc1 the results were KCNK3 inh inactive.
CCCOc1ccccc1Cn1c(=O)oc2ccccc21 was read as KCNK3 inh -8.75, hERG protect inactive, KCNQ1 block inactive, KCNK9 block inactive, KCNQ1 act inactive, KCNK3 confirm 100.7 and KCNK3 noninduced inactive.
